Experimental data: ChEMBL document CHEMBL4765302, “Design, synthesis and biological evaluation of novel histone deacetylase1/2 (HDAC1/2) and cyclin-dependent Kinase2 (CDK2) dual inhibitors against malignant cancer” (Eur J Med Chem, 2020)

Key:
HCT-116 [1] = experiment: Antiproliferative activity against human HCT-116 cells assessed as reduction in cell growth at 2 uM incubated for 72 hrs by CCK-8 assay relative to control; assay type: functional
HCT-116 [2] = experiment: Antiproliferative activity against human HCT-116 cells assessed as reduction in cell growth at 8 uM incubated for 72 hrs by CCK-8 assay relative to control; assay type: functional
HepG2 [3] = experiment: Antiproliferative activity against human HepG2 cells assessed as reduction in cell growth at 2 uM incubated for 72 hrs by CCK-8 assay relative to control; assay type: functional
HepG2 [4] = experiment: Antiproliferative activity against human HepG2 cells assessed as reduction in cell growth at 8 uM incubated for 72 hrs by CCK-8 assay relative to control; assay type: functional
NCI-H460 [5] = experiment: Antiproliferative activity against human H460 cells assessed as reduction in cell growth at 2 uM incubated for 72 hrs by CCK-8 assay relative to control; assay type: functional
NCI-H460 [6] = experiment: Antiproliferative activity against human H460 cells assessed as reduction in cell growth at 8 uM incubated for 72 hrs by CCK-8 assay relative to control; assay type: functional
Histone deacetylase 1 = Histone deacetylase 1 (Homo sapiens, UniProt Q13547); experiment: Inhibition of recombinant human HDAC1 at 10 uM using SIRT1 as substrate incubated for 10 mins followed by substrate addition and measured after 30 mins by fluorescence based assay relative to control; settings: time 40.0 min
Chain of Histone deacetylase 1 (Q13547 whole entry): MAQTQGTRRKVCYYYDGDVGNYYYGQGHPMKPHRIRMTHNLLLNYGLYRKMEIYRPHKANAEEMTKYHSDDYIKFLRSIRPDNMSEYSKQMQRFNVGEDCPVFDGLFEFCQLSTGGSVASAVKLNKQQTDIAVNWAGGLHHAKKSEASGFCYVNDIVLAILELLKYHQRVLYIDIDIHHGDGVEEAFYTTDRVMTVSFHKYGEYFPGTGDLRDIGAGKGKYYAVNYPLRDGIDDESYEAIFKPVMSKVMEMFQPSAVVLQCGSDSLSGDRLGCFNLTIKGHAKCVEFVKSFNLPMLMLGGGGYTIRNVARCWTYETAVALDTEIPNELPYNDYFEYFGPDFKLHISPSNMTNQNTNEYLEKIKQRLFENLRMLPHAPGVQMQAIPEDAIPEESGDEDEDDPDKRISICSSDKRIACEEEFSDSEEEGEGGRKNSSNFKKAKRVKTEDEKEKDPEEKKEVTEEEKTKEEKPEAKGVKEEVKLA
How it was run: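 Enzyme inhibition of HDAC1 measured at a single concentration of 10 µM, tested alongside the cell-growth screen.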

NCI-H460 [7] = experiment: Antiproliferative activity against human NCI-H460 cells assessed as reduction in cell growth incubated for 72 hrs by CCK-8 assay; assay type: functional, cell-based; settings: NCI-H460, 72 h
How it was run: (§1)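 IC50 by CCK-8 assay across five solid-tumour lines (HCT116, HepG2, H460, HeLa, A375). Run only for compounds chosen after the single-concentration screen, with CS055 and roscovitine as references.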

A-375 = experiment: Antiproliferative activity against human A-375 cells assessed as reduction in cell growth incubated for 72 hrs by CCK-8 assay; assay type: functional, cell-based; settings: A-375, 72 h; how it was run: as §1
HepG2 [8] = experiment: Antiproliferative activity against human HepG2 cells assessed as reduction in cell growth incubated for 72 hrs by CCK-8 assay; assay type: functional, cell-based; settings: HepG2, 72 h; how it was run: as §1
HCT-116 [9] = experiment: Antiproliferative activity against human HCT-116 cells assessed as reduction in cell growth incubated for 72 hrs by CCK-8 assay; assay type: functional, cell-based; settings: HCT-116, 72 h; how it was run: as §1
HeLa = experiment: Antiproliferative activity against human HeLa cells assessed as reduction in cell growth incubated for 72 hrs by CCK-8 assay; assay type: functional, cell-based; how it was run: as §1

Row | SMILES | inhibition at 2 µM (HCT-116 [1]) [%] | inhibition at 8 µM (HCT-116 [2]) [%] | inhibition at 2 µM (HepG2 [3]) [%] | inhibition at 8 µM (HepG2 [4]) [%] | inhibition at 2 µM (NCI-H460 [5]) [%] | inhibition at 8 µM (NCI-H460 [6]) [%] | inhibition (Histone deacetylase 1) [%] | IC50 (NCI-H460 [7]) [µM] | IC50 (A-375) [µM] | IC50 (HepG2 [8]) [µM] | IC50 (HCT-116 [9]) [µM] | IC50 (HeLa) [µM]
1 | CCC(C)n1cnc2c(NCc3ccc(C(=O)Nc4ccccc4N)cc3)nc(Cl)nc21 (configuration not stated) | 74.6 | 75.1 | 45 | 65 | 47.3 | 67.7 | 94.7 | 4.94 | 2.88 | 2.99 | 0.72 | 3.03
2 | CCCCn1cnc2c(Nc3cccc(Cl)c3)nc(NCCOCc3ccc(/C=C/C(=O)Nc4ccccc4N)cc3)nc21 | 4.76 | 10.8 | 20.4 | 30.4 | 25.7 | 51.1 | 24.6 | – | – | – | – | –
3 | Nc1ccccc1NC(=O)/C=C/c1ccc(Cn2cnc3c(Nc4cccc(Cl)c4)nc(Cl)nc32)cc1 | 12.9 | 15.8 | 35.8 | 49.3 | 7.11 | 29.4 | 23.6 | – | – | – | – | –
4 | Nc1ccccc1NC(=O)/C=C/c1ccc(Cn2cnc3c(NC4CCCCC4)nc(Cl)nc32)cc1 | 3.34 | 18.7 | 3.83 | 42.6 | 8.09 | 24.9 | 28.2 | – | – | – | – | –
5 | Nc1ccccc1NC(=O)/C=C/c1ccc(Cn2cnc3c(N4CCOCC4)nc(Cl)nc32)cc1 | 17.8 | 55.4 | 19 | 40.9 | 1.24 | 37.9 | 25.7 | – | – | – | – | –
6 | COC(CCn1cnc2c(NCc3ccc(C(=O)Nc4ccccc4N)cc3)nc(Cl)nc21)OC | 6.39 | 11.9 | 8.52 | 34.2 | 43.7 | 51.2 | 29.5 | – | – | – | – | –
7 | Nc1ccccc1NC(=O)c1ccc(Cn2cnc3c(N4CCOCC4)nc(Cl)nc32)cc1 | 77.7 | 80.7 | 56.9 | 71.3 | 5.05 | 47 | 93.2 | 6.09 | 2.68 | 2.82 | 0.45 | 2.03
8 | Nc1ccccc1NC(=O)/C=C/c1ccc(Cn2cnc3c(Nc4cccc(OC(F)(F)F)c4)nc(Cl)nc32)cc1 | 2.8 | 5.23 | 16.2 | 37.6 | 2.1 | 66.7 | 40.3 | – | – | – | – | –
9 | Nc1ccccc1NC(=O)c1ccc(Cn2cnc3c(Nc4cccc(Cl)c4)nc(Cl)nc32)cc1 | 56.2 | 78.4 | 29.9 | 66.7 | 10.3 | 67 | 61.3 | 6.58 | 6.08 | 9.8 | 2.34 | 11.3
10 | CCCn1cnc2c(NCc3ccc(C(=O)Nc4ccccc4N)cc3)nc(Cl)nc21 | 28.5 | 29.6 | 12.4 | 14.1 | 31 | 39.2 | 11.4 | – | – | – | – | –
11 | CC1CCN(c2nc(Cl)nc3c2ncn3Cc2ccc(C(=O)Nc3ccccc3N)cc2)CC1 | 70.9 | 78.6 | 1.22 | 65.3 | 11.8 | 40.9 | 75.3 | 7.4 | 4.24 | 5.18 | 0.95 | 4.5
12 | Nc1ccccc1NC(=O)c1ccc(CNc2nc(Cl)nc3c2ncn3Cc2ccccc2)cc1 | 7.7 | 11.4 | 5.01 | 5.32 | 43.8 | 46.4 | 27.6 | – | – | – | – | –
13 | Cc1ccc(Nc2nc(Cl)nc3c2ncn3Cc2ccc(/C=C/C(=O)Nc3ccccc3N)cc2)cc1 | 0.27 | 15 | 33.6 | 43 | 31.3 | 51.3 | 41.8 | – | – | – | – | –
14 | CC(C)n1cnc2c(NCc3ccc(C(=O)Nc4ccccc4N)cc3)nc(Cl)nc21 | 73.2 | 76 | 63.8 | 74.4 | 54.1 | 80.5 | 89.7 | 3.41 | 2.17 | 3.32 | 0.8 | 2.13
15 | CCCCn1cnc2c(NCc3ccc(C(=O)Nc4ccccc4N)cc3)nc(Cl)nc21 | 4.89 | 40.9 | 6.8 | 19.6 | 19.7 | 23.7 | 9.56 | – | – | – | – | –
16 | Nc1ccccc1NC(=O)/C=C/c1ccc(Cn2cnc3c(Nc4ccccc4)nc(Cl)nc32)cc1 | 7.75 | 30.9 | 16.4 | 41.9 | 2.05 | 28.7 | 14.8 | – | – | – | – | –
17 | Nc1ccccc1NC(=O)c1ccc(Cn2cnc3c(Nc4ccccc4)nc(Cl)nc32)cc1 | 71.4 | 83.5 | 49.6 | 74.8 | 42.7 | 77.8 | 84 | 5.74 | 2.8 | 4.18 | 1.07 | 2.92
18 | Nc1ccccc1NC(=O)/C=C/c1ccc(Cn2cnc3c(NCc4ccccc4)nc(Cl)nc32)cc1 | 2.85 | 17.4 | 11.5 | 37.7 | 4.62 | 49.1 | 22.5 | – | – | – | – | –
19 | CC1CCN(c2nc(Cl)nc3c2ncn3Cc2ccc(/C=C/C(=O)Nc3ccccc3N)cc2)CC1 | 4.24 | 26.9 | 8.73 | 32.2 | 8.24 | 10.8 | 4.87 | – | – | – | – | –
20 | Nc1ccccc1NC(=O)c1ccc(Cn2cnc3c(NCc4ccccc4)nc(Cl)nc32)cc1 | 68.3 | 78.3 | 7.55 | 62.8 | 44.7 | 61.2 | 76 | 11.2 | 5.83 | 7.72 | 1.06 | 6.77
21 | Nc1ccccc1NC(=O)c1ccc(Cn2cnc3c(Nc4cccc(OC(F)(F)F)c4)nc(Cl)nc32)cc1 | 1.6 | 46.6 | 1.88 | 31.2 | 47.7 | 62.4 | 37.4 | – | – | – | – | –
22 | CN1CCN(c2nc(Cl)nc3c2ncn3Cc2ccc(C(=O)Nc3ccccc3N)cc2)CC1 | 71.6 | 72.8 | 60.4 | 75 | 13.4 | 55 | 80.5 | 6.16 | 1.6 | 2.01 | 0.31 | 1.17
23 | Nc1ccccc1NC(=O)c1ccc(CNc2nc(Cl)nc3c2ncn3C2CCCC2)cc1 | 75.6 | 80.6 | 54.7 | 74.9 | – | 57.4 | 90.9 | 5.78 | 2.79 | 3.43 | 0.85 | 3.02
24 | Nc1ccccc1NC(=O)c1ccc(Cn2cnc3c(Nc4ccc(-c5ccccn5)cc4)nc(Cl)nc32)cc1 | 69.5 | 73.7 | 11.5 | 41.2 | 18.1 | 30.8 | 43.9 | 18.4 | 18.5 | 30.1 | 1.25 | > 20
